F508del corr = CFTR F508del correction in bronchial cells | 350,000 tested, 0.36% active | CFBE cells, YFP halide quenching; stimulated with forskolin plus potentiator P3; % fluorescence drop versus neutral controls | activity (quench increase), % at 7.58 µM;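 active = mean added fluorescence quench of at least 8% versus neutral control, with both replicates also reaching 8%; inconclusive = only one of the mean or replicate conditions met; inactive = mean below 8% and not both replicates reaching 8%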;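 note: cells transiently co-express mutant CFTR-F508del with the halide-sensitive YFP; corrector assay measuring rescue of mutant channel to the surface after 24 h compound exposure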
DENV2 CPE rescue = protects cells from dengue virus 2 cytopathic effect | DENV2-infected cells, cytopathic effect rescue, plate reader | CPE inhibition, % at 9.99 µM | 350,000 tested, 1.7% active; in the data active = CPE inhibition above about 20%, passing the limit was not always enough; inconclusive = no clear call, values can overlap the other calls; tested in BHK-21 cells;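 note: 0% = median of neutral control wells and 100% = median of positive control wells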
FN deposit inh = fibronectin deposition inhibition. AH1F fibroblasts, Alexa488-fibronectin deposition fluorescence, overnight. inhibition, % at 12.6 µM. 350,000 tested, 0.086% active;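 active = mean inhibition across replicates of 30% or more, regardless of how many single replicates reach that level; inconclusive = mean under 30% yet at least half of replicates reach 30%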;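 note: positive control wells lacked labelled fibronectin entirely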
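Material: AH1F fibroblast monolayer depositing Alexa488-labelled fibronectin into matrix / Amount: 10000 AH1F cells per well / Signal: fluorescence 485/525 nm / Medium: DMEM, 2% serum / Compound: single dose, pinned / Incubation: 1 h cell adhesion before compound, then overnight fibronectin incubation / Reagent: Alexa488-FN, 24 nM final / Read-out: inhibition of fibronectin deposition signal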
Xi reactivation = reactivates the inactive X chromosome in mouse fibroblasts | XiGFP mouse fibroblasts, % GFP-positive cells imaging, 3 d; cells co-treated with 5-aza-dC sensitizer; scaled so ellipticine positive control = 100% | activation, % at 7.58 µM | 360,000 tested, 0.055% active;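 active = mean normalized replicate activation at least 10% and every replicate at or above 10%; inconclusive = only one of the two criteria met; inactive = mean below 10% and not all replicates reach 10%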;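 note: 0% = median of on-plate neutral control wells and 100% = ellipticine 6 µM median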
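Material: SV40-immortalized XiGFP fibroblast cells, line 68-5-11 | Buffer or medium: DMEM containing 5-aza-dC | Dosing: One concentration, pinned | Times: 3 d treatment, 15 min room-temperature fixation | Controls: Ellipticine 6 µM positive control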
Cneo AK release = Cryptococcus neoformans lysis via adenylate kinase release | C. neoformans lysis, adenylate kinase release luminescence, 4 h; normalised: neutral wells 0, clomiphene wells 100 | lysis activity, % at 15 µM | 360,000 tested, 0.2% active;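 active = mean lysis activity across replicates of at least 80%, whatever share of replicates individually reach that level; inactive = mean lysis activity below 80%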
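Material – Cryptococcus neoformans yeast cells · Quantity – 5 × 10^6 yeast cells/mL · Buffer or medium – YPD medium · Compound – single dose · Timing – 4 h static compound exposure, 37 °C, read 1 h post-reagent · Signal – adenylate kinase release luminescence · Read-out basis – lysis from increased AK signal · Benchmarks – Clomiphene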
PGC1a acetyl inh = modulators of PGC1a acetylation; inhibition, % at 15.6 µM; U2OS PGC1a acetylation, AlphaScreen anti-acetyl-lysine; with virally co-expressed GCN5 acetyltransferase; 350,000 tested, 0.17% active; AID 651687;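 active = every replicate shows inhibition of at least 40%; inconclusive = mean inhibition at least 40% but some replicate below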;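 note: 0% = neutral control wells and 100% = positive control wells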
Starred values were filed as active, the others as inactive; ? = inconclusive; · = no result given; ! = not confirmed by another sample. Rows were chosen to be rich in hits. Some 1.9% of all compounds tested hit in one or more screens of this group.

SMILES	F508del corr	DENV2 CPE rescue	FN deposit inh	Xi reactivation	Cneo AK release	PGC1a acetyl inh
CCCC(=O)Nc1ccc2c(c1)C(=O)N(C)[C@@H]1CC[C@@H](CC(=O)NCCCN(C)C)O[C@H]1CO2	0	16	-5	0	1	2
CC(C)NC(=O)Nc1ccc2c(c1)C(=O)N([C@H](C)CO)C[C@H](C)[C@H](CN(C)S(=O)(=O)c1cccs1)OCCCC[C@H](C)O2	3	13	-4	0	3	5
C/C=C/c1ccc([C@@H]2[C@@H](C#N)N(S(=O)(=O)c3cccc(F)c3)[C@@H]2CO)cc1	2	-5	6	0	109*	7
Cc1ccc(-c2ccccc2[C@@H]2[C@H](C#N)N(C(=O)Cc3cccnc3)[C@H]2CO)cc1	3	26*	-15	0	·	-11
COc1ccc(CN(C)C[C@H]2Oc3ccc(NS(=O)(=O)c4cn(C)cn4)cc3CC(=O)N([C@H](C)CO)C[C@@H]2C)cc1	1	-7	-4	0	-2	-3
COc1ccc(C(=O)Nc2ccc3ncccc3c2)cc1	-1	4	-8	0	-8	·
COc1ccc(CCC(=O)Nc2ncc(C)s2)cc1OC	2	?	7	0	-2	·
O=C(c1cccc(F)c1)N1CC[C@@H]2[C@@H](CO)Nc3ccc(C#Cc4ccccc4)cc3[C@@H]21	-1	-5	6	0	·	·
CO[C@@H]1CN(C)C(=O)c2ccc(NS(=O)(=O)c3cccc(F)c3)cc2OC[C@@H](C)N(C(=O)Cc2cccnc2)C[C@H]1C	1	82*	-4	0	58	3
C[C@@H]1CN([C@@H](C)CO)C(=O)c2cc(NS(=O)(=O)c3ccccc3)ccc2O[C@H]1CN(C)C(=O)Nc1ccc2c(c1)OCO2	0	6	-5	0	52	-9
COc1cccc(S(=O)(=O)N2CCCCN3[C@H](C2)[C@@H](c2ccc(C#CCC(C)C)cc2)[C@@H]3CO)c1	-1	-24	2	0	-1	-15
CCN1CCN(c2ccc(S(=O)(=O)N3CCCCC3)cc2NC(=O)c2cccc(C)c2)CC1	2	1	-2	0	·	·
N#Cc1ccc(CN2CCN(C(=O)CC(NC(=O)c3ccccc3)c3ccccc3)CC2)cc1 (configuration not stated)	0	63*	3	0	-6	·
CCc1sc(N2[C@H](C#N)[C@H](c3ccccc3-c3ccccc3)[C@H]2CO)nc1C	0	76*	-8	0	·	-15
C[C@@H]1CCCCO[C@H](CN(C)C(=O)Nc2cccc3ccccc23)[C@@H](C)CN([C@H](C)CO)C(=O)c2cc(NS(=O)(=O)c3ccc(F)cc3)ccc2O1	-2	-2	-1	0	6	-7
COc1ccc(NC(=O)Nc2ccc3c(c2)CC(=O)N([C@H](C)CO)C[C@@H](C)[C@H](CN(C)S(=O)(=O)c2ccc(C)cc2)O3)cc1	0	34*	·	0	·	2
CCCc1nc2c(C)cc(Br)cn2c1Cc1ccc(OC)cc1C	2	21*	-9	0	8	4
CCOC(=O)[C@]12CCCC=C1N(Cc1ccccc1)C(=O)[C@H](CC(=O)NCc1cccs1)C2	0	55*	1	·	·	·
C[C@@H]1CN([C@@H](C)CO)C(=O)c2cc(N(C)C)ccc2O[C@@H]1CN(C)C(=O)NC1CCCCC1	4	-6	·	0	-1	-10
O=C(C1=C[C@H](c2ccc(C(F)(F)F)cc2)C[C@H](OCc2ccc(CO)cc2)O1)N1CCCCCCC1	·	·	·	·	0	-13
COc1cccc(S(=O)(=O)N[C@@H]2CC[C@H](CC(=O)NC3CCC3)O[C@@H]2CO)c1	-2	2	·	0	41	-7
COCC(=O)Nc1ccc2c(c1)C(=O)N(C)C[C@@H](OC)[C@@H](C)CN(Cc1ccccn1)[C@H](C)CO2	0	6	7	0	1	-11
c1ccc(CCNc2ncnc3ccccc23)cc1	6	0	10	0	·	·
Cc1ccc(-c2csc(NC(=O)c3ccc(S(=O)(=O)N4CCc5ccccc54)cc3)n2)cc1	-1	25*	1	0	-1	13
CC(=O)N1CC2(C1)[C@@H](c1ccc(-c3ccc(C#N)cc3)cc1)[C@@H](CO)N2CCC(F)(F)F	-1	-11	·	0	·	-2
SMILES	F508del corr	DENV2 CPE rescue	FN deposit inh	Xi reactivation	Cneo AK release	PGC1a acetyl inh
C[C@H](CO)N1C[C@H](C)[C@H](CN(C)S(=O)(=O)c2cccs2)Oc2ncccc2C1=O	0	37*	·	0	-7	3
C[C@H](CO)N1C[C@H](C)[C@H](CN(C)C(=O)Nc2ccc3c(c2)OCO3)Oc2ccc(NC(=O)CCCCCC(=O)Nc3ccccc3N)cc2C1=O	2	48*	·	0	·	-3
COCC(=O)Nc1ccc2c(c1)OC[C@H](C)N(CCc1ccccc1)C[C@H](C)[C@@H](OC)CN(C)C2=O	·	·	0	0	·	·
C[C@@H]1CCCCO[C@H](CN(C)S(=O)(=O)c2ccc(F)cc2)[C@@H](C)CN([C@@H](C)CO)C(=O)c2cc(NS(C)(=O)=O)ccc2O1	-1	29*	·	-1	-1	7
COc1ccc(C2CC(c3cccc(F)c3)=NN2c2ccc(S(N)(=O)=O)cc2)cc1 (configuration not stated)	-3	9	-2	0	0	-7
COc1ccc2c3c([nH]c2c1)[C@@H](CO)N(S(C)(=O)=O)CC31CCN(CC2CCCC2)CC1	-3	54*	0	0	·	-7
O=c1c2ccccc2nc2c3ccccc3c(NCc3ccccn3)nn12	-1	2	17	0	0	·
N#Cc1c(-c2ccc(F)cc2)c(-c2ccc(F)cc2)nn(CCO)c1=O	18*	-8	-11	0	·	-34
O=C(CSc1nccn(-c2ccc(F)c(Cl)c2)c1=O)NC1CCCC1	0	22*	-3	0	·	·
Cc1ccc(CNC(=O)[C@H](C)N2C(=O)N3CCc4c([nH]c5ccccc45)[C@@]3(C)C2=O)cc1	2	35*	·	·	-1	-27
Cc1ccc([C@H]2C[C@@H](n3cc(-c4ccc(F)cc4)nn3)[C@H](O)CN2C(=O)c2cccs2)cc1	-2	32*	9	0	·	12
CO[C@H]1CN(C)C(=O)c2ccc(NC(=O)c3cnccn3)cc2OC[C@H](C)NC[C@H]1C	-3	53*	-27	0	2	1
COc1ccc(S(=O)(=O)NC[C@H]2CC[C@H]3[C@H](CN3Cc3cc(F)ccc3F)O2)cc1	5	17	·	·	·	·

High-throughput results deposited in PubChem BioAssay by Broad Institute.
